One experiment relates to Staphylococcus aureus. The experiment is described as follows: Antibacterial activity against Staphylococcus aureus assessed as inhibition of microbial growth incubated for 18 to 22 hrs by broth microdilution method. It is filed as functional. The gist of the method:
(§1)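 Broth microdilution in Mueller-Hinton II broth following NCCLS recommendations; compounds dissolved in DMSO.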

The subject of the next experiment is Staphylococcus warneri. As to the kind of experiment: Antibacterial activity against Staphylococcus warneri assessed as inhibition of microbial growth incubated for 18 to 22 hrs by broth microdilution method. In kind it is functional. The gist of the method: as §1
A further experiment concerns Enterococcus faecalis. As to the kind of experiment: Antibacterial activity against Streptococcus faecalis assessed as inhibition of microbial growth incubated for 18 to 22 hrs by broth microdilution method. It is filed as functional. The gist of the method: as §1
(In general: Dilution methods test growth across graded concentrations, often in twofold steps.)

The test system of the next experiment is Escherichia coli. The experiment is described as follows: Antibacterial activity against Escherichia coli assessed as inhibition of microbial growth incubated for 18 to 22 hrs by broth microdilution method. In kind it is functional. The gist of the method:
as §1

The subject of a further experiment is Proteus mirabilis. The experiment is described as follows: Antibacterial activity against Proteus mirabilis assessed as inhibition of microbial growth incubated for 18 to 22 hrs by broth microdilution method. It is filed as functional. The gist of the method:
as §1

For the next experiment, the system named is Enterobacter. As to the kind of experiment: Antibacterial activity against Enterobacter spp. assessed as inhibition of microbial growth incubated for 18 to 22 hrs by broth microdilution method. In kind it is functional. In outline: as §1
The test system of a further experiment is Klebsiella oxytoca. The experiment is described as follows: Antibacterial activity against Klebsiella oxytoca assessed as inhibition of microbial growth incubated for 18 to 22 hrs by broth microdilution method. In kind it is functional. In outline: as §1
Another experiment deals with Candida albicans. As to the kind of experiment: Antifungal activity against Candida albicans clinical isolates assessed as inhibition of microbial growth incubated for 24 hrs by broth microdilution method. It is filed as functional. In outline: (§2)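 Twenty-two clinical Candida isolates (8 C. albicans, 4 C. glabrata, 3 C. tropicalis, 3 C. krusei, 2 C. parapsilosis, 2 C. sake) were identified by colony morphology and biochemistry and subcultured at 35 °C for purity. Compounds were dissolved in DMSO and tested by broth microdilution in Sabouraud dextrose broth per NCCLS/CLSI/EUCAST guidance. Values are geometric mean MIC per species (µg/mL).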

The test system of the next experiment is Nakaseomyces glabratus. The experiment is described as follows: Antifungal activity against Candida glabrata clinical isolates assessed as inhibition of microbial growth incubated for 24 hrs by broth microdilution method. It is filed as functional. In outline:
as §2

The next experiment concerns Candida tropicalis. As to the kind of experiment: Antifungal activity against Candida tropicalis clinical isolates assessed as inhibition of microbial growth incubated for 24 hrs by broth microdilution method. It is filed as functional. The gist of the method: as §2
Another experiment has as its system Pichia kudriavzevii. As to the kind of experiment: Antifungal activity against Candida krusei clinical isolates assessed as inhibition of microbial growth incubated for 24 hrs by broth microdilution method. In kind it is functional. In outline: as §2
In the next experiment the test system is Candida parapsilosis. The experiment is described as follows: Antifungal activity against Candida parapsilosis clinical isolates assessed as inhibition of microbial growth incubated for 24 hrs by broth microdilution method. It is filed as functional. To be noted: Lodderomyces parapsilosis. The gist of the method:
as §2

Another experiment has as its system [Candida] sake. As to the kind of experiment: Antifungal activity against Candida sake clinical isolates assessed as inhibition of microbial growth incubated for 24 hrs by broth microdilution method. In kind it is functional. To be noted: Fermentozyma sake. In outline:
as §2

Experiment [1] deals with Streptococcus alpha-hemolyticus (Streptococcus sp.). As to the kind of experiment: Antibacterial activity against Streptococcus Streptococcus alpha hemolyticus assessed as inhibition of microbial growth incubated for 18 to 22 hrs by broth microdilution method.

What is called MIC is the lowest concentration that inhibits growth of the organism.

Turning to `C/C(=N/N=C1\NC(=O)CS1)C1CCCCC1`, the MIC in the experiment on Staphylococcus aureus, in the experiment on Staphylococcus warneri, with Enterococcus faecalis, with Escherichia coli, in the experiment with Proteus mirabilis and with Enterobacter was not below 256 µg/mL throughout. The MIC is not below 256 µg/mL in the experiment with Klebsiella oxytoca; 8 µg/mL with Candida albicans; 8 µg/mL in the experiment with Nakaseomyces glabratus; 16 µg/mL in the experiment on Candida tropicalis; 16 µg/mL with Pichia kudriavzevii; 16 µg/mL with Candida parapsilosis. Besides, the MIC in [Candida] sake was 16 µg/mL; in experiment [1], not below 256 µg/mL.

With `C/C(=N/N=C1\NC(=O)CS1)c1ccsc1`, the MIC with Staphylococcus aureus, with Staphylococcus warneri, in the experiment on Enterococcus faecalis, in the experiment on Escherichia coli, in the experiment on Proteus mirabilis and in the experiment with Enterobacter was not below 256 µg/mL in each case. Further, the minimum inhibitory concentration (MIC) is not below 256 µg/mL with Klebsiella oxytoca; 8 µg/mL with Candida albicans; 8 µg/mL in the experiment with Nakaseomyces glabratus; 8 µg/mL with Candida tropicalis; 16 µg/mL with Pichia kudriavzevii; 8 µg/mL in the experiment with Candida parapsilosis. Moreover, the minimum inhibitory concentration (MIC) in [Candida] sake was 16 µg/mL; in experiment [1] it was not below 256 µg/mL.

Turning to `O=C1CS/C(=N/N=C\c2ccccn2)N1`, the MIC in the experiment on Staphylococcus aureus, with Staphylococcus warneri, with Enterococcus faecalis, with Escherichia coli, in the experiment on Proteus mirabilis and in the experiment on Enterobacter was not below 256 µg/mL in each case. In addition, the minimum inhibitory concentration (MIC) is not below 256 µg/mL in the experiment on Klebsiella oxytoca; 2 µg/mL in the experiment on Candida albicans; 8 µg/mL with Nakaseomyces glabratus; 2 µg/mL in the experiment on Candida tropicalis; 4 µg/mL with Pichia kudriavzevii; 2 µg/mL in the experiment with Candida parapsilosis. The MIC in experiment [Candida] sake is 2 µg/mL; in experiment [1] it was not below 256 µg/mL.

As to `O=C1CS/C(=N/N=C\c2ccncc2)N1`, the MIC in the experiment on Staphylococcus aureus, in the experiment with Staphylococcus warneri, in the experiment with Enterococcus faecalis, in the experiment with Escherichia coli, in the experiment with Proteus mirabilis and in the experiment on Enterobacter was not below 256 µg/mL in each case. Besides, the minimal inhibitory concentration (MIC) is not below 256 µg/mL with Klebsiella oxytoca; 256 µg/mL in the experiment on Candida albicans; 256 µg/mL in the experiment on Nakaseomyces glabratus; 256 µg/mL in the experiment with Candida tropicalis; 256 µg/mL in the experiment with Pichia kudriavzevii; 256 µg/mL with Candida parapsilosis. Further, the MIC in experiment [Candida] sake is 256 µg/mL; in experiment [1], not below 256 µg/mL.

Consider `CCCCCC/C(C)=N\N=C1/NC(=O)CS1`, for which the minimum inhibitory concentration (MIC) with Staphylococcus aureus, in the experiment on Staphylococcus warneri, with Enterococcus faecalis, with Escherichia coli, in the experiment with Proteus mirabilis and in the experiment with Enterobacter was not below 256 µg/mL each time. The minimum inhibitory concentration (MIC) with Klebsiella oxytoca is not below 256 µg/mL; in the experiment on Candida albicans, 2 µg/mL; with Nakaseomyces glabratus, 2 µg/mL; in the experiment with Candida tropicalis, 2 µg/mL; with Pichia kudriavzevii, 16 µg/mL; with Candida parapsilosis, 16 µg/mL. In addition, the MIC is 16 µg/mL in [Candida] sake and not below 256 µg/mL in experiment [1].

For the molecule `C/C(=N/N=C1\NC(=O)CS1)c1ccccc1[N+](=O)[O-]`, the minimal inhibitory concentration (MIC) in the experiment with Staphylococcus aureus, with Staphylococcus warneri, with Enterococcus faecalis, in the experiment on Escherichia coli, with Proteus mirabilis and in the experiment with Enterobacter was not below 256 µg/mL throughout. In addition, the MIC is not below 256 µg/mL with Klebsiella oxytoca; 2 µg/mL in the experiment on Candida albicans; 2 µg/mL in the experiment on Nakaseomyces glabratus; 2 µg/mL with Candida tropicalis; 8 µg/mL with Pichia kudriavzevii; 2 µg/mL with Candida parapsilosis. Besides, the values for the MIC in [Candida] sake and in [1] were 2 µg/mL and not below 256 µg/mL, respectively.

As to `CC(C)(O/N=C(\C(=O)N[C@@H]1C(=O)N2C(C(=O)[O-])=C(C[n+]3ccccc3)CS[C@H]12)c1csc(N)n1)C(=O)O` [CEFTAZIDIME], the minimal inhibitory concentration (MIC) with Staphylococcus aureus, in the experiment with Staphylococcus warneri, with Enterococcus faecalis, in the experiment with Escherichia coli, in the experiment on Proteus mirabilis and in the experiment with Enterobacter was 8 µg/mL each time. Further, the MIC (with Klebsiella oxytoca; in [1]) was 8 µg/mL throughout.

The record behind these values is ChEMBL document CHEMBL4190362, “Synthesis, biological evaluation and quantitative structure-active relationships of 1,3-thiazolidin-4-one derivatives. A promising chemical scaffold endowed with high antifungal potency and low cytotoxicity” (Eur J Med Chem, 2017).
